In ChEMBL document CHEMBL1121729, “N*-N*-S* tridentate ligand system as potential antitumor agents” (1981):

Legend:
P388 [1] = assay: Change in body weight of P-388 lymphocytic leukemia implanted CDF1 mice to that of control when 200 mg/kg compound administered; T/C= 1/1.3; type: functional, Mus musculus
In short: (§1)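 CDF1 mice given 10^6 P-388 lymphocytic leukemia cells ip on day 0; drug given ip as a suspension in klucel or in saline plus Tween 80 on days 1, 5 and 9, starting 24 h after tumor transplantation; six mice per group. Read-outs are treated/control (T/C, %) and body weight change in g as treated/control.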

P388 [2] = assay: Change in body weight of P-388 lymphocytic leukemia implanted CDF1 mice to that of control when 100 mg/kg compound administered; T/C= -0.2/1.3; type: functional, Mus musculus; in short: as §1
P388 [3] = assay: Antitumor activity against P-388 lymphocytic leukemia implanted CDF1 mice to that of control when 100 mg/kg compound administered; type: functional, Mus musculus; in short: as §1
P388 [4] = assay: Antitumor activity against P-388 lymphocytic leukemia implanted CDF1 mice to that of control when 400 mg/kg compound administered; toxic; type: functional, organism-based; design: dose 400 mg/kg; settings: Mus musculus; in short: as §1
P388 [5] = assay: Antitumor activity against P-388 lymphocytic leukemia implanted CDF1 mice to that of control when 200 mg/kg compound administered; type: functional, Mus musculus; in short: as §1
P388 [6] = assay: Change in body weight of P-388 lymphocytic leukemia implanted CDF1 mice to that of control when 200 mg/kg compound administered; T/C= 2.1/1.3; type: functional, Mus musculus; in short: as §1
P388 [7] = assay: Antitumor activity against P-388 lymphocytic leukemia implanted CDF1 mice to that of control when 400 mg/kg compound administered; type: functional, Mus musculus; in short: as §1
P388 [8] = assay: Change in body weight of P-388 lymphocytic leukemia implanted CDF1 mice to that of control when 400 mg/kg compound administered; T/C= 0.8/1.3; type: functional, Mus musculus; in short: as §1
P388 [9] = assay: Change in body weight of P-388 lymphocytic leukemia implanted CDF1 mice to that of control when 100 mg/kg compound administered; T/C= 3.3/1.3; type: functional, Mus musculus; in short: as §1
P388 [10] = assay: Change in body weight of P-388 lymphocytic leukemia implanted CDF1 mice to that of control when 400 mg/kg compound administered; T/C= -2.5/5; type: functional, Mus musculus; in short: as §1
P388 [11] = assay: Change in body weight of P-388 lymphocytic leukemia implanted CDF1 mice to that of control when 100 mg/kg compound administered; T/C= 1.5/5; type: functional, Mus musculus; in short: as §1
P388 [12] = assay: Change in body weight of P-388 lymphocytic leukemia implanted CDF1 mice to that of control when 200 mg/kg compound administered; T/C= 1.1/5; type: functional, Mus musculus; in short: as §1
Sarcoma-180 [13] = assay: Growth inhibition of cultured Sarcoma 180 cells after 48-h exposure to compound at 1.6 x 10E-8 M/mL in trail 2; type: functional; settings: Mus musculus, Sarcoma-180, 48 h
L1210 [14] = assay: Growth inhibition of cultured L-1210 cells after 48-h exposure to compound at 4 x 10E-9 M/mL in trail 2; type: functional; settings: Mus musculus, L1210, 48 h
Sarcoma-180 [15] = assay: Growth inhibition of cultured Sarcoma cells after 48-h exposure to compound at 4 x 10E-9 M/mL in trail 2; type: functional; settings: Mus musculus, Sarcoma-180, 48 h
P388 [16] = assay: Change in body weight of P-388 lymphocytic leukemia implanted CDF1 mice to that of control when 400 mg/kg compound administered; T/C= -0.8/5; type: functional, Mus musculus; in short: as §1
Sarcoma-180 [17] = assay: Growth inhibition of cultured Sarcoma cells after 48-h exposure to compound at 4 x 10E-9 M/mL in trail 1; type: functional; settings: Mus musculus, Sarcoma-180, 48 h
L1210 [18] = assay: Growth inhibition of cultured L-1210 cells after 48-h exposure to compound at 4 x 10E-9 M/mL in trail 1; type: functional; settings: Mus musculus, L1210, 48 h
P388 [19] = assay: Change in body weight of P-388 lymphocytic leukemia implanted CDF1 mice to that of control when 100 mg/kg compound administered; T/C=1.5/0.5; type: functional, Mus musculus; in short: as §1
Sarcoma-180 [20] = assay: Growth inhibition of cultured Sarcoma 180 cells after 48-h exposure to compound at 1.6 x 10E-8 M/mL in trail 1; type: functional; settings: Mus musculus, Sarcoma-180, 48 h
L1210 [21] = assay: Growth inhibition of cultured L-1210 cells after 48-h exposure to compound at 1.6 x 10E-8 M/mL in trail 2; type: functional; settings: Mus musculus, L1210, 48 h
P388 [22] = assay: Change in body weight of P-388 lymphocytic leukemia implanted CDF1 mice to that of control when 200 mg/kg compound administered; T/C=1.5/0.5; type: functional, Mus musculus; in short: as §1
L1210 [23] = assay: Growth inhibition of cultured L-1210 cells after 48-h exposure to compound at 1.6 x 10E-8 M/mL in trail 1; type: functional; settings: Mus musculus, L1210, 48 h

## C/N=C(/S)c1cccc(-c2ccccn2)n1
P388 [1]
  Change in weight: 1
P388 [2]
  Change in weight: -0.2
P388 [3]
  T/C: 91%
P388 [4]
  T/C: Toxic
P388 [5]
  T/C: 83%

## CN(C)C(=S)c1cccc(-c2ccccn2)n1
P388 [6]
  Change in weight: 2.1
P388 [7]
  T/C: 91%
P388 [8]
  Change in weight: 0.8
P388 [9]
  Change in weight: 3.3
P388 [3]
  T/C: 95%
P388 [5]
  T/C: 95%

## NC(=S)c1ccc2ccc3cccnc3c2n1
P388 [10]
  Change in weight: -2.5
P388 [7]
  T/C: 112%
P388 [11]
  Change in weight: 1.5
P388 [12]
  Change in weight: 1.1
P388 [3]
  T/C: 100%
P388 [5]
  T/C: 106%

## NC(=S)c1cccc(-c2ccccn2)n1
Sarcoma-180 [13]
  inhibition at 0.016 µM: 60%
L1210 [14]
  inhibition at 0.004 µM: 32%
Sarcoma-180 [15]
  inhibition at 0.004 µM: 10%
P388 [7]
  T/C: 143%
P388 [16]
  Change in weight: -0.8
Sarcoma-180 [17]
  inhibition at 0.004 µM: 35%
L1210 [18]
  inhibition at 0.004 µM: 51%
P388 [3]
  T/C: 112%
P388 [19]
  Change in weight: 1.5
Sarcoma-180 [20]
  inhibition at 0.016 µM: 85%
L1210 [21]
  inhibition at 0.016 µM: 93%
P388 [5]
  T/C: 125%
P388 [22]
  Change in weight: 1.5
L1210 [23]
  inhibition at 0.016 µM: 95%
